Measurements pooled from the literature.
Each line is one published result; the experiments were not run side by side.
Target: Mitogen-activated protein kinase kinase kinase kinase 4 (MAP4K4, Homo sapiens, UniProt O95819)

Structure (SMILES)	observed	mode	technique	concentration	quantity	value
CCCCC(=O)Nc1ccc(-c2ccc3ncn(CCC)c(=O)c3c2)cn1	binding	–	competition with immobilised ligand	0.5 µM	remaining binding	100%
C=CC(=O)N1CCC[C@@H](n2nc(-c3ccc(Oc4ccccc4)cc3)c3c(N)ncnc32)C1	enzyme activity	inhibitor	–	1 µM	inhibition	4%
C[C@H]1CC[C@H](n2c3cnccc3c3cnc(Nc4ccc5c(n4)CCN(C(=O)CO)C5)nc32)CC1	binding	–	competition with immobilised ligand	1 µM	remaining binding	100%
C1=C/COCc2cc(ccc2OCCN2CCCC2)Nc2nccc(n2)-c2cccc(c2)COC/1	binding	–	–	0.1 µM	remaining binding	55%
COc1ccc2[nH]c3c4[nH]c5ccc(OC)cc5c4c4c(c3c2c1)C(=O)NC4=O	binding	–	competition with immobilised ligand	1 µM	remaining binding	2.7%
C=CC(=O)N1CCC([C@@H]2CCNc3c(C(N)=O)c(-c4ccc(Oc5ccccc5)cc4)nn32)CC1	enzyme activity	inhibitor	–	1 µM	inhibition	23%
CC(C)S(=O)(=O)c1ccc2nccc(Nc3ccc4sc(C5CCCC5)nc4c3)c2c1	enzyme activity	inhibitor	–	1 µM	activity vs control	110%
C#Cc1cc(-c2cc(Nc3nc(N[C@@H](C)c4ccc(F)cn4)ncc3Cl)n[nH]2)ccc1C=O	enzyme activity	inhibitor	–	0.2 µM	inhibition	11.9%
COc1ccc2oc(-c3ccc4nc(N)oc4c3)c/c(=N\c3ccccc3NC(=O)CCN)c2c1	binding	–	–	1 µM	remaining binding	96%
Cc1cc(O)c(-c2ccc([C@@H](C)CN(C)C)cc2)c2c1[nH]c(=O)c1sccc12	enzyme activity	inhibitor	–	0.1 µM	inhibition	-4%
